Rows were chosen to be rich in hits. Some 4.3% of all compounds tested hit in one or more screens of this group.
TAAR1 antagonist: human TAAR1 antagonism; Q96RJ0; CHO RD-HGA16 TAAR1, Fluo-8 calcium fluorescence, antagonist; inhibition, % at 3 µM; actives 1.5% (n = 360,000);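 active = inhibition above a per-plate cutoff, the mean inhibition of test compounds on that plate plus 3 SD, cut at about 49% in these data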;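 note: 0% = DMSO plus EC80 beta-PEA response and 100% = DMSO alone without agonist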
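Assay system: CHO-derived RD-HGA16 cells stably expressing human TAAR1 plus Gα16. Timing: 140 s kinetic read after compound, 140 s after agonist. Technique: kinetic Fluo-8 calcium fluorescence measurement. Measure: % inhibition of agonist calcium response.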
CHO parental Ca: counter-screen: ATP calcium response change in parental CHO cells | inhibition, % at 5.6 µM | AID 463079 | actives 0.63% (n = 330,000) | parental CHO-K1, ATP-induced calcium, Fluo-8 fluorescence;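 active = inhibition above that plate's mean sample inhibition plus 3 SD, cut at about 26% in these data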;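 note: 0% = ATP-challenged DMSO wells and 100% = DMSO wells without ATP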
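Measured by: calcium-sensitive Fluo-8 fluorescence / Test system: CHO parental line / Controls: ATP-challenged DMSO wells low, unchallenged DMSO wells high / Measure: % inhibition / Compound: single nominal dose of 5.6 µM per compound / Replicates: single well per compound, no replicates / Reagent: ATP as calcium-mobilizing challenge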
GalR3 antag: antagonists of human GalR3. HEK293 GalR3-CNG cAMP membrane potential fluorescence; galR3 body fused to GalR1 C-terminus. AID 651719. O60755. actives 0.44% (n = 360,000). inhibition, % at 3 µM;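 active = inhibition above the screen-wide average plus 3 SD, cut at about 13% in these data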;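 note: forskolin and galanin both at EC90 stimulate the cells; cAMP rise reported by CNG channel membrane potential dye signal; 0% = forskolin plus galanin with DMSO and 100% = forskolin alone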
OX1R antag-1: antagonists of human orexin 1 receptor (OX1R) | inhibition, % at 6.6 µM | O43613 | actives 1.8% (n = 330,000) | OX1R-expressing cells, FRET antagonist read-out | AID 485270; in the data active = inhibition mostly above about 38%, no sharp cut-off; inactive = mostly below about 40%;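 note: 0% = agonist challenge alone and 100% = reference antagonist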
Target sequence (O43613 whole entry, looked up): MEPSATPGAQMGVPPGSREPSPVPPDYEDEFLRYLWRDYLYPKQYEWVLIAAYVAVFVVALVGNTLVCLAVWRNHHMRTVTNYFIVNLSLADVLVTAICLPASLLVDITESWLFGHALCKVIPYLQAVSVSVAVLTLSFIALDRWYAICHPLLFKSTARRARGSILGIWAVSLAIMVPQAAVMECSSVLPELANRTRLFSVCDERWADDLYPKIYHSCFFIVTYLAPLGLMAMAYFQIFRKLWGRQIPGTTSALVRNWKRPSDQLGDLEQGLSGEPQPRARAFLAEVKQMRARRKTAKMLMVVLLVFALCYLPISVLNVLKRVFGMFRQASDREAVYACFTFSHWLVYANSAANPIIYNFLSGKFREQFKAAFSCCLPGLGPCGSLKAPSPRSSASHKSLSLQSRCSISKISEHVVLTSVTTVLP
TAAR1 agonist: human TAAR1 agonism. Q96RJ0. CHO RD-HGA16 TAAR1, Fluo-8 calcium fluorescence; vehicle wells 0%, saturating PEA agonist 100%. activation, % at 3 µM. actives 0.99% (n = 360,000);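 active = activation above the mean activation of all test compounds in the run plus 3 SD, cut at about 38% in these data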
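System: CHO-derived RD-HGA16 cells with stable Gα16 and human TAAR1 / Times: 17-24 h plating, Fluo-8 75 min 37 °C, 30 min RT / Technique: calcium-sensitive Fluo-8 signal, excitation 470-495, emission 515-575 nm / Measure: % activation relative to PEA EC100 response / Benchmarks: DMSO and PEA EC100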
OX1R antag-2: blocks the human orexin 1 receptor; inhibition, % at 5 µM; CHO/OX1R cells, Fluo-8 calcium fluorescence, orexin A; actives 0.43% (n = 330,000); AID 434989; O43613;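 active = inhibition above its plate's threshold, mean inhibition of all tested compounds on the plate plus 3 SD, cut at about 37% in these data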;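 note: 0% = orexin A challenge wells and 100% = SB-334867-A antagonist wells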
* marks the source's active call; other numbers are inactive results; · = not tested or not shown; ! = a repeat was not active.

SMILES	TAAR1 antagonist	CHO parental Ca	GalR3 antag	OX1R antag-1	TAAR1 agonist	OX1R antag-2
CC(=O)Nc1ccc(NC(=O)C(C)OC(=O)c2cc(S(=O)(=O)N3CCOCC3)ccc2Cl)cc1 (stereo not drawn)	-7	-16	-1	7	0	-6
CC(C)c1ccc2c(c1)CC[C@H]1[C@](C)(CN)CCC[C@]21C	-2	·	-3	·	38*!	·
O=C(NCCc1ccc(Cl)cc1)C(=O)c1c[nH]c2ccccc12	47	-11	-10	5	12	-13
Nc1cc(S(=O)(=O)Nc2ccccc2Cl)ccc1N1CCCCC1	38	30*	-8	24	6	45*
O=C(O)Cc1csc(-c2ccccc2)n1	-5	-13	2	10	7	-17
OC(c1ccccc1)(c1ccccc1)C1CCN(CCCOc2ccncc2)CC1	21	·	-9	·	33	·
Cc1cc(C(C#N)c2ccc(Cl)cc2)c(Cl)cc1NC(=O)c1cc(I)cc(I)c1O (stereo not drawn)	-1	47*	-1	62*	2	29
Nc1ccc(CNC(=O)c2cc3cc(Cl)ccc3nc2N)cc1	-9	·	-3	·	6	·
CC(C)(C)c1cc[n+](C2=C([O-])c3ccccc3C(=O)/C2=N\S(=O)(=O)c2cccs2)cc1	-19	-15	-5	77*	3	-23
Nc1nc(-c2ccccc2)[nH]c(=O)c1N=O	-14	-4	-9	58*	6	-16
O=C(CCCN1C(=O)/C(=C/c2ccco2)SC1=S)Nc1cccc(C(=O)O)c1	-17	-5	0	61*	0	-1
CCc1cc(=O)oc2cc(C)cc(OCC(=O)N3CCC(C(=O)O)CC3)c12	9	-1	0	11	0	6
CSc1cccc(NS(=O)(=O)c2cn(C)cn2)c1	0	2	-5	9	1	-21
O=C(NC(c1ccc(Cl)cc1)c1cccnc1)C1CCN(CCOc2ccc(Cl)cc2Cl)CC1 (stereo not drawn)	36	·	-10	·	16	·
COC(=O)C(Cc1ccc(OC(=O)c2ccc(Cl)cc2)cc1)N1Cc2ccccc2C1=O (stereo not drawn)	45	53*	-4	23	16	41*
COc1cccc(C(=O)Nc2ccccc2)c1	-7	-3	-2	25	15	-13
O=[N+]([O-])c1ccc(Oc2ncccn2)cc1	-3	-8	-8	45*	2	-6
CC(=O)c1ccc(N2CCN(S(=O)(=O)c3ccc4c(c3)CC(C)N4C(=O)C3CC3)CC2)cc1 (stereo not drawn)	10	-1	-1	21	1	-18
CC(NS(=O)(=O)c1cccc(S(=O)(=O)c2ccccc2)c1)C(=O)O (stereo not drawn)	3	4	-1	6	0	7
Fc1ccc(CNC(=S)Nc2cccc(Cl)c2)cc1	29	41*	-4	13	4	15
CC(=O)C1=C(C)N(CC(C)C)C(=S)NC1c1ccc(Br)cc1 (stereo not drawn)	-11	·	0	·	-2	·
COc1ccc(Nc2sc(C(=O)c3ccc(Cl)cc3)c(N)c2C(=O)Nc2ccccc2OC)cc1	73*	71*	-3	0	107*	101*
Cc1cc(NC(=O)COC(=O)C2CCC(=O)N2)c([N+](=O)[O-])cc1C (stereo not drawn)	2	-2	-5	61*	1	-10
CCCN1C(=O)/C(=C/c2ccc(OCC(=O)OCC)cc2)NC1=S	24	·	-13	·	13	·
Cc1onc(-c2ccccc2Cl)c1C(=O)Nc1ccc(-c2cn3cccnc3n2)cc1	·	-8	·	46*	·	5
O=C1N[C@@H](Cc2c[nH]c3ccccc23)COC(=O)[C@@H](Cc2ccc(F)cc2)C/C=C\C[C@H]1CC(=O)N(CCO)Cc1ccccc1	55*	-6	-6	10	10	49
CCC1CCc2sc(C(=O)N3CCCN(C)CC3)cc2C1 (stereo not drawn)	-7	-17	-5	6	4	-32
O=C(CNC(=O)c1ccccc1)OCC(=O)c1c[nH]c2ccccc12	22	-6	-7	6	40*	-1
